Measurements from different studies.
Each line is one published result; the experiments were not run side by side.
CYP2D6: Cytochrome P450 2D6 (CYP2D6, Homo sapiens, UniProt P10635)

| Structure (SMILES) | target or system | test | system | conditions | measurement | result |
| --- | --- | --- | --- | --- | --- | --- |
| CCn1c(=O)c(-c2cc(NC(=O)Nc3ccccc3)c(F)cc2Br)cc2cnc(NC)cc21 |  |  | beagle dog, plasma | oral, 5 mg/kg, single dose | AUC(0-inf) | 4030 ng·h/mL |
| Cc1nc(-c2cnc(NC(C)C)n(C)c2=O)ccc1Oc1ccnc(-c2cnn(C)c2)c1 |  |  | male beagle dog, plasma | oral, 3 mg/kg | AUC(0-t) | 7030 ng·h/mL |
| COCCc1ccc(OCC(O)CNC(C)C)cc1 (stereo not shown) | CYP2D6 |  | human, plasma | oral, 100 mg, single dose, healthy volunteers | Cmax | 123 ng/mL |
| O=C(NCCN1CCCC1)c1cc(-c2ccc(CN3CCOCC3)cc2)nc2ccc(F)cc12 |  |  | male beagle dog, blood | oral, 3 mg/kg | half-life | 20 h |
| Nc1nc(N)c2nc(C(=O)NCc3ccccc3)cnc2n1 | CYP2D6 | enzyme activity, inhibitor, luciferase |  | 10 µM | inhibition | 105% |
| Cc1ccc(C(CS(=O)(=O)c2ccccc2)=NN=C2N=C(c3ccc(Br)cc3)CS2)cc1 | WM 266-4 | cell growth or viability, MTT |  | 1.6 µg, 48 h | viability | 55.1% |
| COc1cc2c3c(n(CCCN4CCOCC4)c(=O)c2cc1OC)-c1cc2c(cc1C3=O)OCO2 |  |  | male beagle dog, plasma | intravenous, 10 mg/m², infusion | AUC(0-inf) | 383 ng·h/mL |
| Cc1ccc(C(CS(=O)(=O)c2ccccc2)=NNc2nc(-c3ccc(OCCCCOc4ccc(-c5csc(NN=C(CS(=O)(=O)c6ccccc6)c6ccc(C)cc6)n5)cc4)cc3)cs2)cc1 | WM 266-4 | cell growth or viability, MTT |  | 1.6 µg, 48 h | viability | 64.3% |
| C#C[C@]1(CO)O[C@@H](n2cnc3c(N)nc(F)nc32)C[C@@H]1O | Ca-Ski | cell growth or viability, MTT |  | 24 h | CC50 | > 50 µg/mL |
| Cc1ccc(C(CS(=O)(=O)c2ccccc2)=NNc2nc(C)c(N=Nc3cccc(C)c3)s2)cc1 | WM 266-4 | cell growth or viability, MTT |  | 1.6 µg, 48 h | viability | 52.6% |
| CCOC(=O)C1CCN(C(=O)c2ccc(N(CC)Cc3cnc4nc(N)nc(N)c4n3)cc2)CC1 | CYP2D6 | enzyme activity, inhibitor, luciferase |  | 10 µM | inhibition | -4.18% |
| NC(=S)NN=C(CS(=O)(=O)c1ccccc1)c1ccc(F)cc1 | WM 266-4 | cell growth or viability, MTT |  | 1.6 µg, 48 h | viability | 48.6% |
| CC[C@@H]1CN(C(=O)NCC(F)(F)F)C[C@@H]1c1cnc2cnc3[nH]ccc3n12 |  |  | beagle dog, plasma | oral, 1 mg/kg, single dose | AUC(0-t) | 558 ng·h/mL |
